Compound activity (PubChem BioAssay)
Hits are enriched below; roughly 1.8% of the tested compounds scored in any of these assays.
Tn6 DDE FP – DD(E)-Tn6 binding inhibition, primary FP screen; Fibrin DD(E) TRITC-Tn6 fluorescence polarization displacement; inhibition, % at 8.3 µM; 370,000 compounds, 0.21% hits; P02675;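 active means inhibition above a per-campaign cutoff: mean of compounds within control limits plus 3 SD, cut at about 15% in these data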;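 further: 0% = median of all compound wells on the plate and 100% = blocking peptide control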
TCR-CD3 inh – blocks the human TCR-CD3 interaction; TAMRA-labeled TCR probe fluorescence, biochemical; inhibition, % at 9.4 µM; 360,000 compounds, 0.37% hits; AID 651800;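 further: recombinant mutant TCR 2C K166C tagged with TAMRA read by polarization; 0% = receptor in buffer alone and 100% = receptor with positive control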
mABHD4 FP – ABHD4 (mouse) inhibition, primary FP screen | purified mABHD4, FP-Rh probe fluorescence polarization | inhibition, % at 8.92 µM | 370,000 compounds, 0.54% hits;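 active means inhibition exceeding the mean over every tested compound plus 3 SD, cut at about 30% in these data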;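 further: 0% = plate median of compound wells and 100% = S159A mutant with DMSO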
Target sequence (Q8VD66 whole entry, looked up): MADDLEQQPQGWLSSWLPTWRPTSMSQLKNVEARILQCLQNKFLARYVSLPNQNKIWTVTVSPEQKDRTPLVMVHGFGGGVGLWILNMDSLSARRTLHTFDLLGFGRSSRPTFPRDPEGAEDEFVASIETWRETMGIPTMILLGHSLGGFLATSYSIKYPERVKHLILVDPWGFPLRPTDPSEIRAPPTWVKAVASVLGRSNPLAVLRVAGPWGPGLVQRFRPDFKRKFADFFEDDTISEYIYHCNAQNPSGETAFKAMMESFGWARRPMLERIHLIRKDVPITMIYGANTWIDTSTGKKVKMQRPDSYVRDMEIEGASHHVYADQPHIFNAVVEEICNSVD
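Assay system: mABHD4 protein; medium: HEPES pH 7.0, NaCl, Pluronic buffer; dosing: 8.92 µM, single dose; schedule: 45 min + 60 min at 25 °C; signal: FP readout, ex 525 nm / em 598 nm; read-out: normalized percent inhibition of probe labeling; repeats: single replicate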
HTRA1 inhibitor – HTRA1 (human) protease inhibition. recombinant HTRA1, FP-rhodamine activity-based probe, fluorescence polarization. inhibition, % at 5.96 µM. 340,000 compounds, 0.5% hits; in the data active means inhibition above about 36%;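 further: 0% = enzyme with DMSO and 100% = wells lacking enzyme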
Target sequence (Q92743 whole entry, looked up): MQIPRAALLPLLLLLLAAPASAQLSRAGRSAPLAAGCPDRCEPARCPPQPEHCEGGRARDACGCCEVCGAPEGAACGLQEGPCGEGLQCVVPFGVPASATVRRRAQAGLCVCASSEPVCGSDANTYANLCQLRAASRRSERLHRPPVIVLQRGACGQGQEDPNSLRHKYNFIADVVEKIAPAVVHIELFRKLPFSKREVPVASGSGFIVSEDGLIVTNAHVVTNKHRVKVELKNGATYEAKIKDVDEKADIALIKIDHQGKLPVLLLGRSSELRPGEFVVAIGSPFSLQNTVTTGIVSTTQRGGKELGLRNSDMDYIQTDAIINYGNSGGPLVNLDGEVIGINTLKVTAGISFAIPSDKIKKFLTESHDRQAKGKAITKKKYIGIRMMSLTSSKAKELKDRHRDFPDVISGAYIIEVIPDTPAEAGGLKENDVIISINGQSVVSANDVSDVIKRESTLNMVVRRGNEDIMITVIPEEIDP
SIAE inh – inhibitors of human sialic acid acetylesterase SIAE; SIAE FP-Rh probe binding, fluorescence polarization; inhibition, % at 9.66 µM; 370,000 compounds, 0.69% hits; AID 1053197;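 active means inhibition above a cutoff: mean of compounds within the control limits plus 3 SD of those, cut at about 17% in these data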;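 further: 0% = plate median of compound wells and 100% = probe without SIAE protein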
Tn7 DDE FP – inhibitors of Tn7 peptide binding to human fibrin DD(E); P02675; FP displacement of FITC-Tn7 peptide from fibrin DD(E); 0% = median of compound wells per plate; inhibition, % at 8.3 µM; 370,000 compounds, 0.13% hits; AID 720508;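 active means inhibition above the mean of compounds falling within the control limits plus 3 SD of them, cut at about 14% in these data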;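 further: 0% = plate median of compound wells and 100% = 10 µM Aha-Tn7 peptide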
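System: human fibrin DD(E); quantity: Fibrin-DD(E) at 2 µM final; also added: fluorescent Tn7 probe at 0.1 µM; compound dosing: single nominal test concentration of 8.3 µM per compound; schedule: 10 min preincubation, 3 h with tracer, room temperature; detection: fluorescence polarization of the labelled Tn7 tracer; repeats: one replicate per compound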
HTRA1 inh conf – HTRA1 (human) inhibition, confirmation; inhibition, % at 5.96 µM; AID 540248; shares compounds with HTRA1 inhibitor; 1,600 compounds, 66% hits; recombinant HTRA1, FP-rhodamine activity-based probe, fluorescence polarization;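 active means mean inhibition over three repeats above a set limit taken from the earlier primary screen, cut at about 37% in these data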;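 further: 0% = HTRA1 with DMSO and 100% = wells lacking HTRA1; inhibitors block probe binding so polarization drops and inhibition rises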
BSA probe FL – BSA probe counter-screen for TCR-CD3 inhibitors; TAMRA-labeled BSA probe fluorescence counterscreen; inhibition, % at 9.4 µM; 1,200 compounds, 10% hits; shares compounds with TCR-CD3 inh; in the data active means inhibition above about 23%;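 further: 0% = buffer low control and 100% = reference high control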
TCR-CD3 inh conf – TCR-CD3 interaction inhibition, confirmation | shares compounds with TCR-CD3 inh | TAMRA-labeled TCR probe fluorescence binding assay | inhibition, % at 9.4 µM | 1,200 compounds, 48% hits | AID 652036
DDE Tn7 confirm – confirmation of inhibitors of Tn7 binding to human fibrin DD(E); shares compounds with Tn7 DDE FP; FP displacement of TRITC-Tn7 peptide from DD(E); 0% set at plate's compound-well median; inhibition, % at 8.3 µM; 460 compounds, 5% hits; AID 720628;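 active means inhibition above the campaign cutoff, the mean of compounds within control limits plus 3 SD, cut at about 14% in these data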;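 further: 100% = median FP of high control wells holding Aha-Tn7 inhibitor peptide; displacers lower polarization since freed probe rises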
DDE Tn7 FP ctr – counter-screen hit for Tn7 peptide-fibrin DD(E) binding disruption | shares compounds with Tn7 DDE FP | TRITC-Tn7 probe displacement, fluorescence polarization | inhibition, % at 8.3 µM | 460 compounds, 3% hits | AID 720633;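 active means inhibition above the cutoff, the mean of compounds lying between the control bounds plus 3 SD of those compounds, cut at about 17% in these data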;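 further: 0% = median of compound sample wells and 100% = excess unlabeled Aha-Tn7 peptide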
DDE Tn6 FP ctr – DD(E)-Tn6 binding inhibition, counter-screen | shares compounds with Tn6 DDE FP | Fibrin DD(E), TRITC-Tn6 fluorescence polarization displacement; 0% = median of compound wells, not DMSO | inhibition, % at 8.3 µM | 680 compounds, 2% hits;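 active means inhibition above the mean of test compounds lying between the control limits plus 3 SD of those, cut at about 14% in these data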;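 further: 0% = median of compound wells and 100% = wells with Aha-Tn7 blocking peptide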
Tn6 DDE conf – confirmation of inhibitors of Tn6 binding to human fibrin DD(E) | AID 720631 | 680 compounds, 10% hits | inhibition, % at 8.3 µM | shares compounds with Tn6 DDE FP | FP displacement of TRITC-Tn6 peptide from DD(E); 0% = per-plate median of test wells;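 active means inhibition above the mean of compounds lying within the control limits plus 3 SD, cut at about 16% in these data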;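 further: 100% = high control wells holding a competing inhibitor peptide at 10 µM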
ABHD4 confirm – ABHD4 (mouse) inhibition, FP confirmation. shares compounds with mABHD4 FP. purified mABHD4, FP-Rh probe fluorescence polarization. inhibition, % at 8.92 µM. 1,800 compounds, 55% hits;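 active means mean inhibition across replicates above the hit cutoff set in the primary screen, cut at about 30% in these data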;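 further: 0% = wild-type ABHD4 with DMSO and 100% = catalytically dead S159A mutant with DMSO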
SIAE confirm – confirmation of human SIAE inhibitors. shares compounds with SIAE inh. SIAE FP-Rh activity-based probe, fluorescence polarization. inhibition, % at 9.66 µM. 2,300 compounds, 13% hits. AID 1117263;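 active means mean inhibition of the replicates above the hit cutoff set in the primary screen, cut at about 17% in these data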;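 further: 0% = SIAE with DMSO and probe and 100% = probe without SIAE; inhibitors lower polarization as more probe stays unbound to SIAE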
Starred values were filed as active, the others as inactive; x = no result shown; + = active, no number. Unless noted, no stated cut-off is given here; in the data, active means inhibition above about 19%; inactive means the rest.

SMILES | Tn6 DDE FP | TCR-CD3 inh | mABHD4 FP | HTRA1 inhibitor | SIAE inh | Tn7 DDE FP | HTRA1 inh conf | ABHD4 confirm | SIAE confirm | others
Brc1ccc(-c2nnc3c4ccccc4nc(N4CCOCC4)n23)cc1 | 6 | -1 | 2 | 5 | -5 | 11 | x | x | x
CN1CCN(c2ccc(NC(=O)c3ccc(-c4ccc(Br)cc4)o3)cc2)CC1 | -5 | 5 | 17 | 14 | 12 | 3 | x | x | x
COC(=O)C1=C(C)N(C)C(=NCc2ccc3c(c2)OCO3)NC1c1cccc(Cl)c1 (stereo not drawn) | 0 | 1 | 3 | x | -4 | -2 | x | x | x
Cc1ccc(C(C)C)c(OCc2ccc(C(=O)N/N=C/c3ccc(O)c(O)c3)cc2)c1 | 3 | -1 | 18 | 63* | 26* | 2 | 56* | x | -14
O=C(COC(=O)CSc1ccc(Cl)cc1)Nc1ccccc1 | 6 | -4 | -3 | -3 | -7 | 5 | x | x | x
Cc1ccccc1C(=O)Nc1cccc(C(=O)N/N=C/c2cc(Cl)cc([N+](=O)[O-])c2O)c1 | 10 | 45* | 37* | 42* | 28* | 5 | 50* | 49* | 2 | BSA probe FL=-6;TCR-CD3 inh conf=56*
O=C(Nc1ccccc1)c1ccc2nc(-c3ccco3)c(-c3ccco3)nc2c1 | -8 | 24* | 47* | 59* | 22* | 1 | -20 | 22 | -2
O=C1c2cccc3c(O)ccc(c23)C(=O)N1Cc1ccco1 | 12 | 41* | 49* | 44* | 20* | 56* | 38* | 45* | 21* | BSA probe FL=67*;TCR-CD3 inh conf=47*;DDE Tn7 confirm=6;DDE Tn7 FP ctr=4
Cc1nnc(C)c2c(C)n(-c3ccc(Cl)c(N)c3)c(C)c12 | -3 | 1 | 7 | 19 | 5 | -8 | x | x | x
Cc1cccc(C(=O)Nc2nc3ncccn3c2-c2ccc(F)c(F)c2)c1 | 1 | x | -3 | x | 0 | -3 | x | x | x
CNc1ccccc(-c2ccc3ccccc3n2)c1=O | 0 | 9 | 36* | 38* | 21* | 4 | 4 | 14 | 2
CC(=O)C1=C(C)N(Cc2ccc(F)cc2)C(=S)NC1c1ccc(Br)cc1 (stereo not drawn) | 1 | 6 | -8 | x | 0 | 1 | x | x | x
COc1ccc2nc(-c3ccco3)c(-c3ccco3)nc2c1 | 3 | 31* | 57* | 52* | 23* | 2 | 33 | 29 | 4 | BSA probe FL=-9;TCR-CD3 inh conf=31*
Cc1ccc([C@H]2C(C(=O)O)=CC[C@@H](c3ccc(Cl)cc3)N2S(=O)(=O)c2ccc(C)cc2)cc1 | 4 | -7 | 1 | -41 | -11 | 0 | x | x | x
COc1ccc2c(c1)CN1C(=O)N(Cc3ccc(F)cc3)S(=O)(=O)CC21 (stereo not drawn) | 3 | x | -6 | x | 2 | -2 | x | x | x
O=C(O)/C=C\C(=O)Nc1ccc(N2CCN(c3ccc(F)cc3)CC2)cc1 | 8 | 28* | 44* | 43* | 33* | -3 | 14 | 10 | 3 | BSA probe FL=5;TCR-CD3 inh conf=3
COc1cccc2c1C(=O)c1c(O)c3c(c(O)c1C2=O)CC(O)(C(=O)CO)CC3OC1CC(N(C)C)C(O)C(C)O1 (stereo not drawn) | + | 148* | 79* | 68* | 61* | 16* | 66* | 61* | 40* | BSA probe FL=167*;TCR-CD3 inh conf=136*;DDE Tn7 confirm=-7;DDE Tn7 FP ctr=93*;DDE Tn6 FP ctr=-7;Tn6 DDE conf=93*
S=C(Nc1ccc(Cl)c(Cl)c1)Nc1nnc(-c2ccncc2)s1 | -8 | x | -11 | x | -1 | -1 | x | x | x
c1cc2c3c(cccc3c1)NC1(CCCCCC1)N2 | -12 | 4 | 17 | 39* | 19* | 3 | 51* | x | 2
Cc1ccc(C(C)C)c(OCc2ccc(C(=O)N/N=C/c3cccc(O)c3O)cc2)c1 | -16 | 18 | 12 | 83* | 28* | -4 | 78* | x | -1
N#Cc1c(N(CCO)CCO)nc(N)c2c(N)nc3c(c12)CC(=O)N3Cc1cccs1 | x | x | x | 18 | x | x | x | x | x
Cc1cc2cc(CNC(=O)Nc3ccc(Cl)c(Cl)c3)ccc2n1C | 96* | 72* | 38* | 41* | 33* | -12 | 13 | -12 | -9 | BSA probe FL=3;TCR-CD3 inh conf=5;DDE Tn6 FP ctr=0;Tn6 DDE conf=35*
CC(C)C(=O)NC(c1cccc([N+](=O)[O-])c1)c1ccc2cccnc2c1O (stereo not drawn) | -3 | 0 | 11 | 44* | 22* | 4 | 46* | x | 11
Cc1ccc(C)c(NC(=O)CN2C(=O)CCSc3ccccc32)c1 | -4 | x | 6 | x | 3 | -4 | x | x | x
Nc1ccc(C(=O)N/N=C\c2cc(N=Nc3cccc4ccccc34)ccc2O)cc1 | -20 | 13 | 16 | 56* | 36* | 3 | 91* | x | 19*
O=C1C=CC2=C3c4cc(O)c(O)cc4CC3(O)COC2=C1O (stereo not drawn) | -4 | 88* | 26 | 45* | 28* | 10 | 44* | x | 4 | BSA probe FL=12;TCR-CD3 inh conf=93*
COc1ccc(OC)c(N)c1 | 13 | 23* | 41* | 66* | 28* | 1 | 25 | 24 | 14 | BSA probe FL=22;TCR-CD3 inh conf=18
O=C(N/N=C/c1ccc(O)c(O)c1)c1cc(-c2ccccc2)nc2ccccc12 | -8 | 11 | 22 | 63* | 19* | -10 | 76* | x | -13
